{
  "source": "ChEMBL document CHEMBL3272328",
  "about": "“Novel analogs of tricyclic psychopharmacological agents” (J Med Chem, 1976)",
  "key": {"Mus musculus [1]": {"tested_on": "Mus musculus", "assay": "Antidepressant activity in pargyline-pretreated mouse assessed as potentiation of DL-DOPA-induced jumping, fighting and squeaking at 25 mg/kg, po treated 4 hrs prior to DL-DOPA-challenge", "type": "functional, organism-based", "parameters": "dose 25 mg/kg", "summary_of_the_method": "(§1)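 Mice were pretreated with pargyline 40 mg/kg po, given the test drug po 4 hr before the challenge, then challenged with DL-Dopa 200 mg/kg. The motor response (motor activity, jumping, fighting, squeaking/irritability) was graded slight (1), moderate (2) or marked (3). Four mice per dose.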"}, "Mus musculus [2]": {"tested_on": "Mus musculus", "assay": "Antidepressant activity in pargyline-pretreated mouse assessed as potentiation of serotonin-induced tremor, head movements, abducted limbs and irritability at 25 mg/kg, po treated 1 hr prior to serotonin-challenge", "type": "functional, organism-based", "parameters": "dose 25 mg/kg", "summary_of_the_method": "(§2)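 Mice received pargyline 40 mg/kg po, then the test drug po. They were challenged with 5-hydroxytryptophan 100 mg/kg ip either 1 or 4 hr later. Central responses were rated on the 1–3 scale (slight, moderate, marked). Three mice per dose.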"}, "Mus musculus [3]": {"tested_on": "Mus musculus", "assay": "Antidepressant activity in pargyline-pretreated mouse assessed as potentiation of serotonin-induced tremor, head movements, abducted limbs and irritability at 100 mg/kg, po treated 4 hrs prior to serotonin-challenge", "type": "functional, organism-based", "parameters": "dose 100 mg/kg", "summary_of_the_method": "as §2"}, "Mus musculus [4]": {"tested_on": "Mus musculus", "assay": "Antidepressant activity in pargyline-pretreated mouse assessed as potentiation of serotonin-induced tremor, head movements, abducted limbs and irritability at 50 mg/kg, po treated 1 hr prior to serotonin-challenge", "type": "functional, organism-based", "parameters": "dose 50 mg/kg", "summary_of_the_method": "as §2"}, "Mus musculus [5]": {"tested_on": "Mus musculus", "assay": "Antidepressant activity in pargyline-pretreated mouse assessed as potentiation of serotonin-induced tremor, head movements, abducted limbs and irritability at 50 mg/kg, po treated 4 hrs prior to serotonin-challenge", "type": "functional, organism-based", "parameters": "dose 50 mg/kg", "summary_of_the_method": "as §2"}, "Mus musculus [6]": {"tested_on": "Mus musculus", "assay": "Antidepressant activity in pargyline-pretreated mouse assessed as potentiation of DL-DOPA-induced jumping, fighting and squeaking at 20 mg/kg, po treated 4 hrs prior to DL-DOPA-challenge", "type": "functional, organism-based", "parameters": "dose 20 mg/kg", "summary_of_the_method": "as §1"}, "Mus musculus [7]": {"tested_on": "Mus musculus", "assay": "Antipsychotic activity in mouse assessed as change in methamphetamine-induced hyperactivity at 5 mg/kg, po relative to control", "type": "functional, organism-based", "parameters": "dose 5 mg/kg", "summary_of_the_method": "(§3)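 Mice were premedicated po with the test compound, then given methamphetamine 3 mg/kg sc. Motor activity was counted in photocell chambers, three mice per chamber and nine per dose. Counts are mean ± SE, expressed as % change from methamphetamine-only controls. Analysis was ANOVA followed by t test or Mann-Whitney U, with p < 0.05.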"}, "Mus musculus [8]": {"tested_on": "Mus musculus", "assay": "Antidepressant activity in pargyline-pretreated mouse assessed as potentiation of DL-DOPA-induced jumping, fighting and squeaking at 100 mg/kg, po treated 4 hrs prior to DL-DOPA-challenge", "type": "functional, organism-based", "parameters": "dose 100 mg/kg", "summary_of_the_method": "as §1"}, "Mus musculus [9]": {"tested_on": "Mus musculus", "assay": "Antidepressant activity in pargyline-pretreated mouse assessed as potentiation of DL-DOPA-induced jumping, fighting and squeaking at 10 mg/kg, po treated 4 hrs prior to DL-DOPA-challenge", "type": "functional, organism-based", "parameters": "dose 10 mg/kg", "summary_of_the_method": "as §1"}, "Mus musculus [10]": {"tested_on": "Mus musculus", "assay": "Antipsychotic activity in mouse assessed as change in methamphetamine-induced hyperactivity at 50 mg/kg, po relative to control", "type": "functional", "summary_of_the_method": "as §3"}, "Mus musculus [11]": {"tested_on": "Mus musculus", "assay": "Antidepressant activity in pargyline-pretreated mouse assessed as potentiation of serotonin-induced tremor, head movements, abducted limbs and irritability at 100 mg/kg, po treated 1 hr prior to serotonin-challenge", "type": "functional, organism-based", "parameters": "dose 100 mg/kg", "summary_of_the_method": "as §2"}, "Mus musculus [12]": {"tested_on": "Mus musculus", "assay": "Antidepressant activity in pargyline-pretreated mouse assessed as potentiation of DL-DOPA-induced jumping, fighting and squeaking at 5 mg/kg, po treated 4 hrs prior to DL-DOPA-challenge", "type": "functional, organism-based", "parameters": "dose 5 mg/kg", "summary_of_the_method": "as §1"}, "Mus musculus [13]": {"tested_on": "Mus musculus", "assay": "Antidepressant activity in pargyline-pretreated mouse assessed as potentiation of serotonin-induced tremor, head movements, abducted limbs and irritability at 25 mg/kg, po treated 4 hrs prior to serotonin-challenge", "type": "functional, organism-based", "parameters": "dose 25 mg/kg", "summary_of_the_method": "as §2"}, "[14]": {"assay": "Toxicity in ip dosed mouse", "type": "organism-based", "settings": "in vivo"}, "[15]": {"assay": "Toxicity in po dosed mouse", "type": "organism-based", "settings": "in vivo"}, "Mus musculus [16]": {"tested_on": "Mus musculus", "assay": "Antipsychotic activity in po dosed mouse assessed as change in methamphetamine-induced hyperactivity", "type": "functional", "summary_of_the_method": "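Mice were given test compound orally […] with a 4-hr pretreatment, then methamphetamine 3 mg/kg sc. Three mice were placed per photocell motor-activity chamber, with nine mice per dose. Photocell counts (mean ± SE) were compared with methamphetamine-treated controls and expressed as % change. Significance (p < 0.05) was tested by analysis of variance, then t test or Mann-Whitney U test.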"}, "Mus musculus [17]": {"tested_on": "Mus musculus", "assay": "Antipsychotic activity in mouse assessed as change in methamphetamine-induced hyperactivity at 10 mg/kg, po relative to control", "type": "functional", "summary_of_the_method": "as §3"}, "Mus musculus [18]": {"tested_on": "Mus musculus", "assay": "Antipsychotic activity in mouse assessed as change in methamphetamine-induced hyperactivity at 20 mg/kg, po relative to control", "type": "functional", "summary_of_the_method": "as §3"}},
  "note": "Active and inactive are the calls of the source. The calls are words filed in the database; no cut-off is given here.",
  "data": [
    {"smiles": "CN(C)C1C=C(C2c3ccccc3C=Cc3ccccc32)CCC1", "note": "(stereo not given)", "values": [
      {"measurement": "Activity", "setting": "Mus musculus [1]", "value": "Active"},
      {"measurement": "Activity", "setting": "Mus musculus [2]", "value": "inactive"},
      {"measurement": "Activity", "setting": "Mus musculus [3]", "value": "Active"},
      {"measurement": "Activity", "setting": "Mus musculus [4]", "value": "Active"},
      {"measurement": "Activity", "setting": "Mus musculus [5]", "value": "Active"},
      {"measurement": "Activity", "setting": "Mus musculus [6]", "value": "Active"},
      {"measurement": "Activity", "setting": "Mus musculus [7]", "value": "inactive"},
      {"measurement": "Activity", "setting": "Mus musculus [8]", "value": "Active"},
      {"measurement": "Activity", "setting": "Mus musculus [9]", "value": "Active"},
      {"measurement": "Activity", "setting": "Mus musculus [10]", "value": 23, "unit": "%"},
      {"measurement": "Activity", "setting": "Mus musculus [11]", "value": "Active"},
      {"measurement": "Activity", "setting": "Mus musculus [12]", "value": "inactive"},
      {"measurement": "Activity", "setting": "Mus musculus [13]", "value": "inactive"}
    ]},
    {"smiles": "CN1C2CCC1CC(C1(O)c3ccccc3CCc3ccccc31)C2", "note": "(stereo not given)", "values": [
      {"measurement": "Activity", "setting": "Mus musculus [1]", "value": "Active"},
      {"measurement": "Activity", "setting": "Mus musculus [7]", "value": "inactive"},
      {"measurement": "Activity", "setting": "Mus musculus [8]", "value": "Active"},
      {"measurement": "Activity", "setting": "Mus musculus [10]", "value": 11, "unit": "%"}
    ]},
    {"smiles": "CN(C)C1CCCCC(=C2c3ccccc3CCc3ccccc32)C1", "note": "(stereo not given)", "values": [
      {"measurement": "Activity", "setting": "Mus musculus [1]", "value": "Active"},
      {"measurement": "Activity", "setting": "Mus musculus [2]", "value": "inactive"},
      {"measurement": "Activity", "setting": "Mus musculus [4]", "value": "inactive"},
      {"measurement": "Activity", "setting": "Mus musculus [7]", "value": "inactive"},
      {"measurement": "Activity", "setting": "Mus musculus [8]", "value": "Active"},
      {"measurement": "Activity", "setting": "Mus musculus [10]", "value": 11, "unit": "%"},
      {"measurement": "Activity", "setting": "Mus musculus [11]", "value": "inactive"}
    ]},
    {"smiles": "CN1CC2C(C1)C21c2ccccc2CCc2ccc(Cl)cc21", "note": "(stereo not given)", "values": [
      {"measurement": "Activity", "setting": "Mus musculus [1]", "value": "Active"},
      {"measurement": "Activity", "setting": "Mus musculus [2]", "value": "inactive"},
      {"measurement": "Activity", "setting": "Mus musculus [3]", "value": "Active"},
      {"measurement": "Activity", "setting": "Mus musculus [4]", "value": "inactive"},
      {"measurement": "Activity", "setting": "Mus musculus [5]", "value": "Active"},
      {"measurement": "Activity", "setting": "Mus musculus [7]", "value": "inactive"},
      {"measurement": "Activity", "setting": "Mus musculus [8]", "value": "Active"},
      {"measurement": "Activity", "setting": "Mus musculus [10]", "value": 29, "unit": "%"},
      {"measurement": "Activity", "setting": "Mus musculus [11]", "value": "Active"},
      {"measurement": "Activity", "setting": "Mus musculus [13]", "value": "Active"}
    ]},
    {"smiles": "CN1C2CCC1CC(=C1c3ccccc3CCc3ccccc31)C2", "values": [
      {"measurement": "Activity", "setting": "Mus musculus [1]", "value": "inactive"},
      {"measurement": "Activity", "setting": "Mus musculus [2]", "value": "inactive"},
      {"measurement": "Activity", "setting": "Mus musculus [3]", "value": "inactive"},
      {"measurement": "Activity", "setting": "Mus musculus [4]", "value": "inactive"},
      {"measurement": "Activity", "setting": "Mus musculus [5]", "value": "inactive"},
      {"measurement": "Activity", "setting": "Mus musculus [7]", "value": "inactive"},
      {"measurement": "Activity", "setting": "Mus musculus [8]", "value": "Active"},
      {"measurement": "Activity", "setting": "Mus musculus [10]", "value": 14, "unit": "%"},
      {"measurement": "Activity", "setting": "Mus musculus [11]", "value": "Active"},
      {"measurement": "LD50", "setting": "[14]", "value": 30, "unit": "mg/kg"},
      {"measurement": "Activity", "setting": "Mus musculus [13]", "value": "inactive"},
      {"measurement": "LD50", "setting": "[15]", "value": 100, "unit": "mg/kg"}
    ]},
    {"smiles": "CN(C)CCCN1c2ccccc2CCc2ccc(Cl)cc21", "note": "[CLOMIPRAMINE]", "values": [
      {"measurement": "Activity", "setting": "Mus musculus [2]", "value": "Active"},
      {"measurement": "Activity", "setting": "Mus musculus [3]", "value": "Active"},
      {"measurement": "Activity", "setting": "Mus musculus [4]", "value": "Active"},
      {"measurement": "Activity", "setting": "Mus musculus [5]", "value": "Active"},
      {"measurement": "ED50", "setting": "Mus musculus [16]", "value": 5, "unit": "mg/kg"},
      {"measurement": "Activity", "setting": "Mus musculus [11]", "value": "Active"},
      {"measurement": "Activity", "setting": "Mus musculus [13]", "value": "Active"}
    ]},
    {"smiles": "CN(C)CCCN1c2ccccc2CCc2ccccc21", "note": "[IMIPRAMINE]", "values": [
      {"measurement": "Activity", "setting": "Mus musculus [1]", "value": "Active"},
      {"measurement": "Activity", "setting": "Mus musculus [17]", "value": 19, "unit": "%"},
      {"measurement": "Activity", "setting": "Mus musculus [18]", "value": 32, "unit": "%"},
      {"measurement": "Activity", "setting": "Mus musculus [7]", "value": "inactive"},
      {"measurement": "Activity", "setting": "Mus musculus [8]", "value": "Active"},
      {"measurement": "Activity", "setting": "Mus musculus [9]", "value": "Active"},
      {"measurement": "Activity", "setting": "Mus musculus [12]", "value": "inactive"}
    ]}
  ]
}
